Screens (PubChem)
The list is not random: actives were taken first. Their share in the collection is about 3.4%.
E-selectin induc – E-selectin induction in HUVECs, primary screen, imaging, HUVEC, immunofluorescence imaging, single point; activation, % at 7.58 µM; 0.37% of 260,000 active; AID 686992, 2013; normalized: neutral wells 0, TNF-alpha wells 100; P16581;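 active means mean E-selectin-positive cell signal at least 10% of the positive control, reached in at least 60% of replicates, without over 20% cell loss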
Target sequence (P16581 whole entry, looked up): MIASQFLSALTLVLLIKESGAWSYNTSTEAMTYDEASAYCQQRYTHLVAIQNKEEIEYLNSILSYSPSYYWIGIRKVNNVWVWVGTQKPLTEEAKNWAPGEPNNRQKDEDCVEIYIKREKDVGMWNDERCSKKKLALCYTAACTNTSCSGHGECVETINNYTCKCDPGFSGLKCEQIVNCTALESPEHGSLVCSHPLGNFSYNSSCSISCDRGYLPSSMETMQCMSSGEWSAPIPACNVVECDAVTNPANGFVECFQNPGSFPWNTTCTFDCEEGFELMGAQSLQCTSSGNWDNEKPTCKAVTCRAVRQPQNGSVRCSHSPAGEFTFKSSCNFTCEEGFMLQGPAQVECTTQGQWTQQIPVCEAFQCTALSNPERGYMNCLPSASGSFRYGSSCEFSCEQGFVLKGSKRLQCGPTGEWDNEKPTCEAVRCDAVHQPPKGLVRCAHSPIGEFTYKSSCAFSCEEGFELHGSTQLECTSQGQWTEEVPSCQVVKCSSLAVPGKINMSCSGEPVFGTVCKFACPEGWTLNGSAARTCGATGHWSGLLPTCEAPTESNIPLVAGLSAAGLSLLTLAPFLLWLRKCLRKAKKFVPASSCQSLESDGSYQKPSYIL
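Test system: HUVEC | Signal: Immunofluorescence imaging | Read-out: Percent E-selectin-positive cells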
ERAP1 HTS inh – human ERAP1 aminopeptidase inhibitors, primary screen, biochemical, single point, plate reader. Endoplasmic reticulum aminopeptidase 1 (Homo sapiens), Q9NZ08. recombinant ERAP1, Leu-AMC fluorescence, 60 min. AID 652197, 2013. inhibition, % at 10.7 µM. 0.15% of 340,000 active;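 active means mean replicate inhibition of at least 30%, or all replicates individually reaching that 30% level; inactive means mean below 30% and not every replicate reaching it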
AF4-AF9 inh – inhibitors of AF4 peptide binding to AF9, primary screen, biochemical, AlphaScreen, biotin-AF4 peptide, FLAG-AF9, single point; Protein AF-9 (Homo sapiens), P42568; inhibition, % at 10 µM; 0.47% of 350,000 active; AID 651704, 2012;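 active means every replicate reaching a set inhibition limit, whatever the replicate mean, cut at about 25% in these data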
S100A4 inh HTS – inhibitors of S100A4-myosin IIA peptide binding, primary screen, biochemical, fluorescence polarization, TAMRA-MyoIIA peptide. Protein S100-A4 (Homo sapiens), P26447. inhibition, % at 10.7 µM. 0.14% of 360,000 active. AID 652163, 2013;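 active means mean inhibition of at least 70% across replicates, with every replicate also reaching that level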
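Material: S100A4 monomer (human). Medium: Calcium-containing HEPES buffer, pH 7.2. Probe or stimulus: labelled myosin peptide probe, 5 nM. Compound dosing: one concentration per compound. Timing: polarization read 5 min after assay mix addition, stable 5–60 min. Benchmarks: DMSO as neutral control, TFP as positive control.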
SIRT5 block – SIRT5 desuccinylase inhibitors, primary screen, biochemical, fluorescence imaging, single point, set 5 | 1.1% of 330,000 active | AID 652115, 2013 | inhibition, % at 15 µM | Purified SirT5, succinyl-peptide AMC, trypsin-coupled fluorescence; in the data active means inhibition above about 15%
Ecoli rRNA inh – reduced GFP signal of wild-type E. coli, primary screen, bacterial rRNA inhibitor project, GFP/RFP fluorescence, OD600, single point | E. coli WT GFP vs humanized-ribosome RFP mutants, 24 h; hits give low values; DMSO median 0, no signal -100 | GFP signal change (wild-type ribosome), % (test concentration not listed) | 1.6% of 350,000 active;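 active means significant combined selectivity score with lowered wild-type GFP, culture density cut under 30%, mutant RFP and density less affected; inactive means any of these conditions unmet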
Numbers stand for hits; 0 = inactive; ? = inconclusive; - = not tested or not shown.

SMILES	E-selectin induc	ERAP1 HTS inh	AF4-AF9 inh	S100A4 inh HTS	SIRT5 block	Ecoli rRNA inh
CO[C@H]1CN(C)C(=O)c2ccc(NC(=O)Nc3c(C)noc3C)cc2OC[C@@H](C)NC[C@@H]1C	0	-	0	0	0	0
O=C(CSc1nnc(NC(=O)c2ccco2)s1)Nc1cccc(F)c1	0	0	0	0	21.9	0
Cc1ccccc1C(=O)Nc1ccc(C(=O)N/N=C/c2ccc(O)c(Br)c2)cc1	-	0	0	0	0	-19.2
CCCC#Cc1ccc2c(c1)O[C@H](CN(C)C(=O)Nc1ccc(OC)cc1)[C@H](C)CN([C@H](C)CO)S2(=O)=O	-	0	0	0	0	0
COCCCn1c(C(=O)NCCN2CCOCC2)cc2c(=O)n3ccccc3nc21	-	41.7	0	0	0	0
CCn1c(COc2ccccc2)nnc1SCC(=O)c1cccc([N+](=O)[O-])c1	-	0	0	0	0	-24.4
O=C(C[C@@H]1C=C[C@H](NC(=O)c2cccnc2)[C@H](CO)O1)NCCN1CCCCC1	0	-	-	-	-	0
CN1CCN(C(=O)C[C@H]2CC[C@H](NC(=O)Cc3ccccn3)[C@H](CO)O2)CC1	0	0	0	0	0	0
COc1ccc(CC(=O)O/N=C(\N)c2ccc(C)cc2)cc1	0	-	0	0	-	-22
CCOC(=O)c1ccc(NC(=O)COc2ccccc2CNCCc2ccccc2)cc1	0	0	0	0	0	0
CC(=O)CCC1CC(c2ccc(Cl)cc2)=NO1 (centres undefined)	0	0	0	0	0	0
OCCN(Cc1ccccc1)Cc1ccccc1O	-	0	0	0	0	0
COCCN(C(=O)C1CCN(C(=O)c2ccccc2C)CC1)c1c(N)n(CC(C)C)c(=O)[nH]c1=O	0	90.7	0	0	0	0
C[C@H]1CN([C@@H](C)CO)C(=O)c2cccc(N(C)C)c2O[C@H]1CN(C)C(=O)Nc1ccccc1	0	0	0	0	0	0
CCC(=O)N1CCC2(CC1)CN(S(C)(=O)=O)[C@H](CO)c1[nH]c3cc(OC)ccc3c12	-	-	-	-	-	0
COc1ccc(NC(=O)c2ccccc2NC(=O)CN2CCCCCC2)cc1	-	0	28	0	0	0
CCC(=O)N1C[C@@H](C)[C@H](OC)CN(C)C(=O)c2cc(NC(=O)NC(C)C)ccc2OC[C@H]1C	0	0	0	0	0	0
CCCC#Cc1ccc2c(c1)O[C@@H](CN(C)Cc1cccnc1)[C@@H](C)CN([C@H](C)CO)S2(=O)=O	0	0	0	0	0	0
CN1c2ccc(-c3ccccc3)cc2[C@@H]2[C@@H](CCN2C(=O)c2ccc(F)cc2)[C@@H]1CO	0	0	0	0	0	0
COc1cccc(-c2cnc3c(NC=O)cc(-c4ccc(N5CCN(C)CC5)cc4)cn23)c1	0	0	35	0	0	0
O=C1NC(=O)/C(=C/c2ccc(OS(=O)(=O)c3ccc(F)cc3F)cc2)N1	0	0	-	0	0	-26.4
COc1ccc(CC(=O)Nc2ncc([N+](=O)[O-])s2)cc1OC	0	0	0	0	0	-49.5
CCc1ccccc1NC(=S)NCC1CCN(c2ccc(OC)cc2)C1 (centres undefined)	0	0	0	0	0	-18.4
COc1cc(/C=C(\C(=O)O)c2ccc(S(=O)(=O)N3CCCC3)s2)cc(OC)c1	0	0	0	0	0	0
CN(C)CCNc1oc(COc2ccc(-c3ccccc3)cc2)nc1C#N	-	0	?	0	-	-36
SMILES	E-selectin induc	ERAP1 HTS inh	AF4-AF9 inh	S100A4 inh HTS	SIRT5 block	Ecoli rRNA inh
COc1cc(/C=c2\s/c(=C\C(=O)C(C)(C)C)[nH]c2=O)cc(OC)c1OC	-	0	0	0	0	-18
C[C@H](CO)N1C[C@H](C)[C@H](CN(C)C(=O)Nc2ccc3c(c2)OCO3)Oc2ccc(NC(=O)Nc3ccccc3)cc2C1=O	0	-	-	-	-	0
O=S(=O)(N[C@@H]1CCCN(Cc2ccc(OCCO)cc2)C1)c1ccccc1	-	0	0	0	-	-
CCCNC(=O)N(C)C[C@@H]1Oc2ncc(-c3cccc(C#N)c3)cc2C(=O)N([C@H](C)CO)C[C@@H]1C	0	-	0	0	0	0
COc1ccc(S(=O)(=O)Nc2ccc3c(c2)C(=O)N([C@H](C)CO)C[C@@H](C)[C@H](CN(C)Cc2ccc(C(=O)O)cc2)O3)cc1	0	0	0	0	0	0
Nc1cccc(-c2csc(-n3ncc(C(=O)O)c3C(F)(F)F)n2)c1	-	0	0	0	29	0
CC=Cc1ccc2n(c1=O)C[C@@H]1[C@@H](CO)[C@H](C(=O)NCC)N(C(=O)c3cccnc3)[C@H]21 (mixture of isomers)	0	0	0	0	0	0
CCC(=O)N(C)C[C@H]1Oc2ncc(C#CC3(O)CCCC3)cc2C(=O)N([C@@H](C)CO)C[C@H]1C	0	0	0	0	-2.7	0
FC(F)(F)c1cccc(CN2[C@@H]3CNC[C@H]2[C@@H]3c2ccc(-c3cccnc3)cc2)c1	0	-	-	-	-	0
COc1ccc(NC(=O)N(C)C[C@H]2Oc3cc(C#CCC(C)C)ccc3S(=O)(=O)N([C@H](C)CO)C[C@@H]2C)cc1	0	0	0	0	26.1	0
COc1cccc(C(NC(C)=O)c2ccc3cccnc3c2O)c1 (centres undefined)	-	0	26	0	0	0
C[C@H](CO)N1C[C@H](C)[C@@H](CN(C)Cc2ccc(Cl)c(Cl)c2)OCCCC[C@H](C)Oc2ccc(NS(=O)(=O)c3cccs3)cc2C1=O	0	0	0	0	19	0
COc1ccc(NC(=O)Nc2ccc3c(c2)[C@@H]2C[C@H](CC(=O)NCc4ccccn4)O[C@@H](CO)[C@@H]2O3)cc1	0	0	0	0	0	0
COc1cccc(CN2CC3(CN(C)C3)c3c([nH]c4cc(OC)ccc34)[C@H]2CO)c1	0	0	0	0	0	0
COc1cccc(/C=N/NC(=O)CSc2cccc3cccnc23)c1	0	-	0	0	0	0
C[C@@H]1CN([C@H](C)CO)S(=O)(=O)c2ccc(C3=CCCCC3)cc2O[C@@H]1CN(C)C(=O)Cc1cccnc1	0	0	0	0	15	0
COc1ccc(C#Cc2ccc([C@H]3[C@@H](CO)N4CCCCN(C(=O)Nc5cccc(F)c5)C[C@@H]34)cc2)cc1	0	0	0	0	0	0
O/N=C(/CCc1ccccc1)c1ccc2c(c1)OCCO2	0	0	0	0	0	-25
COC(=O)c1noc(C)c1-c1ccnn1C(=O)c1ccc(C)cc1	29	-	0	0	-	0
